Results from different studies.
Protocols differ between the studies behind these lines.
Effect on: cell growth or viability

With OC1CCN(c2ccc(/C=N/NC(=S)Nc3ccc(F)cc3)cc2)CC1 the IC50 was 29.1 µM (BEAS-2B; MTT; 24 h).
For OCc1ccc(-c2nn(Cc3ccccc3)c3ncccc23)o1, the IC50 was 15.5 µM (RBE; ATP luminescence).
Cc1nc2ccc(-c3ccc(OCc4ccccc4)c(F)c3)cc2c(O)c1C(=O)O gave an IC50 of at least 100 µM (MDA-MB-468; MTT; 48 h).
The IC50 of CC(=O)ON=C1C=CC(=C(C#N)c2ccccc2)C=C1 is reported as 20.3 µg/mL (human Fibroblast; MTT; 48 h).
OC1CCN(c2ccc(/C=N/NC(=S)Nc3ccccc3)cc2)CC1 has an IC50 of 18.9 µM (BEAS-2B; MTT; 24 h).
The IC50 of CNCc1ccc(-c2nn(Cc3ccccc3)c3ccccc23)o1 is reported as 21.4 µM (RBE; ATP luminescence).
The IC50 of Cc1nc2ccc(-c3ccc(F)cc3F)cc2c(O)c1C(=O)O is reported as at least 100 µM (MDA-MB-468; MTT; 48 h).
COc1cccc2c1C(=O)c1c(O)c3c(c(O)c1C2=O)C[C@@](O)(C(=O)CO)C[C@@H]3O[C@H]1C[C@H](N)[C@H](O)[C@H](C)O1 gave an IC50 of 0.256 µM (SGC-7901; 96 h).
Cc1nc2ccc(-c3ccc(F)cc3)cc2c(O)c1C(=O)O has an IC50 of at least 100 µM (MDA-MB-468; MTT; 48 h).
Nc1nc2cc(CC[C@H]3C[C@@H](n4ccc5c(N)ncnc54)[C@H](O)[C@@H]3O)ccc2cc1Br has an IC50 of over 100 µM (MDA-MB-435S; CCK-8; 72 h).
For COc1cc(C2C3=C(COC3=O)N(CCO)c3cc4c(cc32)CCC4)cc(OC)c1OC (centres unmarked), the IC50 was 0.1 µM (MDA-MB-468; ATP luminescence; 48 h).
With CCOC(=O)c1c(C)nc2ccc(-c3ccc(F)cc3F)cc2c1O the IC50 was 8 µM (MDA-MB-468; MTT; 48 h).
For CN1CCC(NC2CCc3[nH]c4c(C(N)=O)ccc(-c5ccccc5Cl)c4c3C2)CC1 (centres unmarked), the IC50 was 0.0172 µM (SGC-7901; 96 h).
Cc1cnc(Cn2nc(-c3ccc(CO)o3)c3ccccc32)s1 gave an IC50 of 1.05 µM (RBE; ATP luminescence).
The IC50 of FC(F)(F)c1ccc(-c2noc(-c3nn(Cc4ccc(Cl)cc4Cl)c4ccccc34)n2)cc1 is reported as 130 µM (human Fibroblast; 48 h).
OCc1ccc(N2CCc3cccc(F)c3C2)cc1Cl has an IC50 of under 0.2 µM (RBE; ATP luminescence).
With OCn1ccnc1 the IC50 was over 800 µM (BEAS-2B; MTT; 24 h).
With Cc1nc2ccc(-c3ccc(F)c(F)c3)cc2c(O)c1C(=O)O the IC50 was at least 100 µM (MDA-MB-468; MTT; 48 h).
With O=C(O)c1nn(Cc2ccc(Cl)cc2Cl)c2ccccc12 the IC50 was 259 µM (human Fibroblast; 48 h).
C/C(=N\C1CCCCC1/N=C(\C)c1c(O)c2ccccc2oc1=O)c1c(O)c2ccccc2oc1=O (centres unmarked) gave an IC50 of 5.46 µM (BEAS-2B; MTT; 48 h).
The IC50 of c1ccc(Cc2nnc(-c3nn(Cc4ccccc4)c4ccccc34)o2)cc1 is reported as 635 µM (human Fibroblast; 48 h).
The IC50 of OCc1ccc(-c2nn(Cc3cccnc3)c3cccnc23)o1 is reported as 5.01 µM (RBE; ATP luminescence).
With C/C(=N\c1nc(N)nc(/N=C(\C)c2c(O)c3ccccc3oc2=O)n1)c1c(O)c2ccccc2oc1=O the IC50 was 64.3 µM (BEAS-2B; MTT; 48 h).
For c1ccc(-c2noc(-c3nn(Cc4ccncc4)c4ccccc34)n2)cc1, the IC50 was 51.4 µM (human Fibroblast; 48 h).
CC(C)CNC(=S)N/N=C/c1ccc(N2CCC(O)CC2)cc1 has an IC50 of 10.8 µM (BEAS-2B; MTT; 24 h).
C/C(=N\CCNCCNCC/N=C(\C)c1c(O)c2ccccc2oc1=O)c1c(O)c2ccccc2oc1=O gave an IC50 of 4.11 µM (BEAS-2B; MTT; 48 h).
CNC(=O)c1cc(Oc2ccc(NC(=O)Nc3ccc(Cl)c(C(F)(F)F)c3)cc2)ccn1 gave an IC50 of 15.8 µM (BEAS-2B; MTT; 24 h).
C/C(=N\C(=N)/N=C(\C)c1c(O)c2ccccc2oc1=O)c1c(O)c2ccccc2oc1=O has an IC50 of 44.5 µM (BEAS-2B; MTT; 48 h).
For Cc1nnc(-c2nn(Cc3ccc(Cl)cc3Cl)c3ccccc23)o1, the IC50 was 97.5 µM (human Fibroblast; 48 h).
OCc1ccc(-c2nn(-c3ccccc3)c3ccccc23)o1 has an IC50 of 4.27 µM (RBE; ATP luminescence).
With FC(F)(F)c1ccc(-c2nnc(-c3nn(Cc4ccc(Cl)cc4Cl)c4ccccc34)o2)cc1 the IC50 was 100 µM (human Fibroblast; 48 h).
The IC50 of COc1ccc(Cn2nc(-c3ccc(CO)o3)c3ccccc32)cc1 is reported as 1.12 µM (RBE; ATP luminescence).
Clc1ccc(Cn2nc(-c3nc(-c4ccccc4)no3)c3ccccc32)c(Cl)c1 gave an IC50 of 164 µM (human Fibroblast; 48 h).
COc1ccc(NC(=S)N/N=C/c2ccc(N3CCC(O)CC3)cc2)cc1 gave an IC50 of 17.5 µM (BEAS-2B; MTT; 24 h).
For CC(c1ccccc1)n1nc(-c2ccc(CO)o2)c2ccccc21 (centres unmarked), the IC50 was 4.17 µM (RBE; ATP luminescence).
